ALR H2O2 inh – human ALR oxidase inhibition via reduced H2O2. hit rate 3.8% among 290,000. purified ALR, DTT oxidation, H2O2 HRP-luminol luminescence. inhibition, % (test concentration not listed). P55789. AID 485317;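 active means mean replicate inhibition above about 79%, with every replicate also reaching it, limit read from the data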
Target sequence (P55789 whole entry, looked up): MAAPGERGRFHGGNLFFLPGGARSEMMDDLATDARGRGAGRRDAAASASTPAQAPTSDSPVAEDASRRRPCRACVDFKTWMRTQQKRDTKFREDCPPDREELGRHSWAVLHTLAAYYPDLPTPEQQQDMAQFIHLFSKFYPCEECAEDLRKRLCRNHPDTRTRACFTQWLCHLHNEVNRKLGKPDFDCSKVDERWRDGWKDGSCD
ZTA counter – ZTA (EBV) inhibition in EBNA-1 counter-screen | P03206 | ZTA-DNA binding, fluorescence polarization | inhibition, % at 11 µM | hit rate 0.15% among 320,000 | AID 2234; in the data active means inhibition above about 33%
NS3 helicase inh – blocks Hepatitis C virus NS3 helicase unwinding. hit rate 0.56% among 290,000. inhibition, % at 10.9 µM. NS3 helicase DNA unwinding, Cy5 molecular beacon fluorescence;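 active means inhibition above the mean of all tested compounds plus 3 SD, set per campaign, cut at about 35% in these data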;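 further: 0% = DMSO wells and 100% = thioflavine S control wells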
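Compound dosing – single dose, 10.9 µM nominal final, DMSO 0.8% final · System – NS3 helicase fragment of HCV · Buffer or medium – MOPS pH 6.5, MgCl2, DTT, Tween20, BSA · Signal – Cy5 beacon fluorescence read at start and 1 h · Also added – annealed dual-labelled DNA beacon duplex, ATP-started · Schedule – 1 h at 25 °C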
PfM18AAP inh-1 – blocks P. falciparum M18 aspartyl aminopeptidase; AID 1822; inhibition, % at 7.35 µM; hit rate 1.2% among 290,000; recombinant PfM18AAP, H-Glu-NHMec fluorogenic cleavage;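 active means inhibition above the campaign mean inhibition over all tested compounds plus 3 SD, cut at about 28% in these data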;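 further: 0% = plate median of test compound wells and 100% = 2 mM ZnCl2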
HCV core dimer – HCV core protein dimerization inhibition; AID 1899; TR-FRET GST/Flag-core106 dimerization, 1536-well; inhibition, % at 5 µM; hit rate 0.33% among 300,000;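 active means inhibition above the mean of all tested compounds plus 3 SD, set per screening campaign, cut at about 45% in these data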
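System – GST-tagged and Flag-tagged HCV core protein residues 1-106 · Repeats – one well for each compound · Technique – TR-FRET 671 and 617 nm emission · Doses – one concentration, 5 µM, in 0.5% DMSO · Times – 4 h, 22.5 °C incubation · Also added – Eu donor and XL665 acceptor anti-tag antibodies · Measure – percent inhibition of core106 dimerization signal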
EBNA-1 inhibitor – blocks EBNA-1 binding to DNA. hit rate 0.34% among 300,000. AID 1950. inhibition, % at 14.8 µM. EBNA-1 DNA binding, fluorescence polarization; in the data active means inhibition above about 28%
PfM18AAP inh-2 – PfM18AAP inhibition, confirmation | shares compounds with PfM18AAP inh-1 | recombinant PfM18AAP, H-Glu-NHMec fluorogenic cleavage | inhibition, % at 7.35 µM | hit rate 28% among 2,400;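 active means mean inhibition over replicate wells above the hit cutoff set for the earlier primary screen, cut at about 29% in these data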;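 further: 0% = median of test compound wells and 100% = 2 mM ZnCl2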
CTSL1 confirm – counter-screen for PFM18AAP inhibitors: confirmation of human cathepsin L inhibitors. inhibition, % at 5.96 µM. 2,400 tested, under 10 active. purified cathepsin L1, Z-Leu-Arg-MCA fluorescence. shares compounds with PfM18AAP inh-1. AID 2178;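 active means average inhibition across replicates above the hit cutoff set in the earlier primary screen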;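 further: 0% = median of test compound wells and 100% = Z-Phe-Ala-diazomethylketone 1 µM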
Target sequence (P07711 whole entry, looked up): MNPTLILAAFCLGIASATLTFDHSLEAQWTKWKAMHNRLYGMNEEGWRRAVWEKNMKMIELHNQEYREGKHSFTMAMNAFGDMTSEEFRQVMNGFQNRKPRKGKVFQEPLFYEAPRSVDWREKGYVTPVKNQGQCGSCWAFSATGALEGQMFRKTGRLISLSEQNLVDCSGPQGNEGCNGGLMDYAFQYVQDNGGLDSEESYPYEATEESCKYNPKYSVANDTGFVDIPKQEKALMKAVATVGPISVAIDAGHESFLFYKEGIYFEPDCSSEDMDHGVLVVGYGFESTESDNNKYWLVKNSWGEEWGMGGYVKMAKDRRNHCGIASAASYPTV
Numbers without * were called inactive. Compounds with a hit are over-represented: about 5.2% of the library has one in this group of screens.

`NC(=O)c1c(NC(=O)c2cccnc2)sc2c1CCCCC2` gave ALR H2O2 inh 11, ZTA counter -4, NS3 helicase inh -3, PfM18AAP inh-1 33*, HCV core dimer 9, EBNA-1 inhibitor 6, PfM18AAP inh-2 -35 and CTSL1 confirm 1.
For COc1ccc(CCNC(=O)CN2C(=O)C(=O)N(C3CCCC3)C2=O)cc1OC the results were ALR H2O2 inh 0 and ZTA counter 5.
Screening Nc1n[nH]c(N)c1N=Nc1ccc(Cl)cc1Cl returned ALR H2O2 inh 8, ZTA counter 4, NS3 helicase inh 2, PfM18AAP inh-1 1, HCV core dimer -11 and EBNA-1 inhibitor 0.
Screening C=CCc1c(C)[nH]c2c(OC)cccc2c1=S returned ALR H2O2 inh -6, ZTA counter -7, NS3 helicase inh 9, PfM18AAP inh-1 39*, HCV core dimer 8, EBNA-1 inhibitor -13, PfM18AAP inh-2 13 and CTSL1 confirm 1.
For COc1ccccc1C(NC(=O)CC(C)C)c1c(O)ccc2ccccc12 (centres undefined) the results were ALR H2O2 inh -105, ZTA counter 0, NS3 helicase inh -9, PfM18AAP inh-1 -1, HCV core dimer 3 and EBNA-1 inhibitor 7.
Screening CC(/C=N/N1C(=O)CSC1=S)=C\c1ccccc1 returned ALR H2O2 inh 33, ZTA counter 0, NS3 helicase inh 12, PfM18AAP inh-1 42*, HCV core dimer 5, EBNA-1 inhibitor -2, PfM18AAP inh-2 -19 and CTSL1 confirm -3.
For CCOC(=O)c1cnc2c(C(=O)OC)cccc2c1NCc1ccco1 the results were ALR H2O2 inh 46, ZTA counter 1, NS3 helicase inh 18, PfM18AAP inh-1 41*, HCV core dimer -4, EBNA-1 inhibitor 2, PfM18AAP inh-2 -30 and CTSL1 confirm 4.
`Cc1ccc(CCNC(=O)c2cc(C)nn2-c2ccccc2)cc1` gave ZTA counter -8, NS3 helicase inh -7, PfM18AAP inh-1 -11, HCV core dimer -3 and EBNA-1 inhibitor 4.
For COC(=O)c1ccccc1NC(=O)CSc1n[nH]c(CC(C)C)n1 the results were ALR H2O2 inh -3, ZTA counter 4, NS3 helicase inh -3, PfM18AAP inh-1 3, HCV core dimer -2 and EBNA-1 inhibitor -17.
`CCN1CCN(C(=S)c2ccc(Cl)cc2)CC1` gave ALR H2O2 inh 5, ZTA counter -3, NS3 helicase inh 0, PfM18AAP inh-1 44*, HCV core dimer 3, EBNA-1 inhibitor 1, PfM18AAP inh-2 36* and CTSL1 confirm 0.
Screening O=C(CSc1nc(-c2ccccc2)cc(=O)[nH]1)Nc1ccccc1F returned ALR H2O2 inh 4, ZTA counter 7, NS3 helicase inh -23, PfM18AAP inh-1 0, HCV core dimer -1 and EBNA-1 inhibitor 11.
For CC(NC(=O)c1cc(S(=O)(=O)N2CCOCC2)cn1C)c1ccccc1 (centres undefined) the results were ALR H2O2 inh 5, ZTA counter -7, NS3 helicase inh 12, PfM18AAP inh-1 0, HCV core dimer 0 and EBNA-1 inhibitor -1.
`NNc1ccc(S(=O)(=O)N2CCCCC2)cn1` gave ZTA counter -12, NS3 helicase inh 10, PfM18AAP inh-1 33*, HCV core dimer -2, EBNA-1 inhibitor 1, PfM18AAP inh-2 31* and CTSL1 confirm 1.
For O=C(CSc1ccc(Cl)cc1)N1CCN(c2ccc([N+](=O)[O-])cc2Cl)CC1 the results were ALR H2O2 inh -4, ZTA counter -13, NS3 helicase inh -11, PfM18AAP inh-1 3, HCV core dimer 22 and EBNA-1 inhibitor 8.
For S=C(Nc1ccccn1)c1ccccn1 the results were ALR H2O2 inh -15, ZTA counter -20, NS3 helicase inh 3, PfM18AAP inh-1 36*, HCV core dimer -8, EBNA-1 inhibitor -7, PfM18AAP inh-2 -23 and CTSL1 confirm 2.
CC(OC(=O)c1cccc(-n2cnnn2)c1)C(=O)Nc1cccc(Cl)c1 (centres undefined) was read as ALR H2O2 inh -40, ZTA counter 0, HCV core dimer -2 and EBNA-1 inhibitor -3.
Screening Cc1ccc(C)c(NC(=O)NNC(=O)c2cc3occc3[nH]2)c1 returned ALR H2O2 inh 4, ZTA counter -13, NS3 helicase inh 4, PfM18AAP inh-1 49*, HCV core dimer -10, EBNA-1 inhibitor -2, PfM18AAP inh-2 29* and CTSL1 confirm -3.
`CCCCCCC1/C(=N\NC(=O)c2ccccc2)CCC1C(=O)OC` (centres undefined) gave ALR H2O2 inh -3, ZTA counter 13, NS3 helicase inh -2, PfM18AAP inh-1 -4, HCV core dimer 4 and EBNA-1 inhibitor 11.
For O=C(CSc1ncn[nH]1)Nc1nc(-c2ccccc2)ns1 the results were ALR H2O2 inh 0, ZTA counter 4, NS3 helicase inh -10, PfM18AAP inh-1 82*, HCV core dimer -2, EBNA-1 inhibitor -1, PfM18AAP inh-2 85* and CTSL1 confirm -4.
`COc1ccc(-c2cnc(SCC(=O)Nc3cc(C)on3)n2Cc2ccco2)cc1` gave ALR H2O2 inh -3, ZTA counter 20, NS3 helicase inh -2, PfM18AAP inh-1 3, HCV core dimer 10 and EBNA-1 inhibitor -7.
Screening CCC(C(=O)O)n1nnc(-c2ccc(OCc3ccccc3)c(OC)c2)n1 (centres undefined) returned ALR H2O2 inh 2, ZTA counter -3, NS3 helicase inh -5, PfM18AAP inh-1 -16, HCV core dimer 6 and EBNA-1 inhibitor -8.
Screening COc1ccc(NC(=O)c2ccc3c(c2)NC(=O)CS3)cc1S(=O)(=O)Nc1ccc(Br)cc1 returned ALR H2O2 inh 1, ZTA counter 15, NS3 helicase inh -22, PfM18AAP inh-1 32*, HCV core dimer 5, EBNA-1 inhibitor 1, PfM18AAP inh-2 13 and CTSL1 confirm 5.
For N#Cc1cnc2ncnn2c1-c1ccccc1 the results were ALR H2O2 inh 6, ZTA counter -11, NS3 helicase inh 4, PfM18AAP inh-1 56*, HCV core dimer -6, EBNA-1 inhibitor -4, PfM18AAP inh-2 -23 and CTSL1 confirm -6.
`CCOc1ccc(S(=O)(=O)N2CCC(C(=O)NCc3ccncc3)CC2)cc1C` gave ALR H2O2 inh -1, ZTA counter -3, NS3 helicase inh 10, PfM18AAP inh-1 -13, HCV core dimer -8 and EBNA-1 inhibitor -5.

Screens as filed in PubChem.
